Source: BindingDB's records for doi:10.1021/acs.jmedchem.7b00976 (Leipzig University, 2017)

Tests used:
[1] = biological target: T1, Neuropeptide Y receptor type 4 (Homo sapiens, UniProt P50391); assay: ASSAY_NAME: ChEMBL_1668991 (CHEMBL4018879) DESCRIPTION: Positive allosteric modulation of human NY4 receptor expressed in African green monkey COS7 cells co-expressing delta6Galphaqi4-myr assessed as potentiation of pancreatic polypeptide induced-calcium flux by measuring pancreatic polypeptide EC50 at 30 uM treated at 20 secs post baseline detection followed by addition of pancreatic polypeptide …
[2] = biological target: T1, Neuropeptide Y receptor type 4; assay: (§1) Positive allosteric modulation of human NY4 receptor expressed in African green monkey COS7 cells co-expressing delta6Galphaqi4-myr assessed as potentiation of peptide YY induced-calcium flux by measuring peptide YY EC50 at 30 uM treated at 20 secs post baseline detection followed by addition of peptide YY after 140 secs by Fluo2-AM fluorescent dye based-assay (Rvb = 2.6 nM)
How it was run: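 COS7 cells stably co-expressing human Y4R-eYFP fusion and chimeric Δ6Gαqi4-myr, seeded overnight in 96-well format; loaded with 2.4 μM Fluo2-AM in HBSS/20 mM HEPES/probenecid, 60 min at 37 °C. Two-addition FlexStation read (ex 485/em 525 nm): compound or DMSO after 20 s baseline, PYY at 140 s. Response as x-fold over basal, normalized to PP; duplicates, ≥3 independent experiments.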

[3] = biological target: T1, Neuropeptide Y receptor type 4; assay: Positive allosteric modulation of human C-terminal eYFP-tagged NY4 receptor expressed in HEK293 cells assessed as potentiation of pancreatic polypeptide-induced arrestin 3 recruitment by measuring pancreatic polypeptide EC50 at 30 uM after 30 mins by BRET assay (Rvb = 5.6 nM)
[4] = biological target: T1, Neuropeptide Y receptor type 4; assay: Effect on neuropeptide Y-mediated displacement of 125I-pancreatic polypeptide from human C-terminal eYFP-tagged NY4 receptor expressed in HEK293 cell membranes assessed as neuropeptide Y pKi at 30 uM after 5 hrs by scintillation counting (Rvb = 7.9 +/- 0.2 No_unit)
[5] = biological target: T1, Neuropeptide Y receptor type 4; assay: Effect on peptide YY-mediated displacement of 125I-pancreatic polypeptide from human C-terminal eYFP-tagged NY4 receptor expressed in HEK293 cell membranes assessed as peptide YY pKi at 30 uM after 5 hrs by scintillation counting (Rvb = 8 +/- 0.2 No_unit)
[6] = biological target: T1, Neuropeptide Y receptor type 4; assay: Positive allosteric modulation of human C-terminal eYFP-tagged NY4 receptor expressed in HEK293 cells assessed as potentiation of pancreatic polypeptide-induced arrestin 3 recruitment by measuring pancreatic polypeptide pEC50 at 30 uM after 30 mins by BRET assay (Rvb = 8.3 +/- 0.12 No_unit)
[7] = biological target: T1, Neuropeptide Y receptor type 4; assay: Positive allosteric modulation of human C-terminal eYFP-tagged NY4 receptor expressed in HEK293 cells assessed as potentiation of peptide YY-induced arrestin 3 recruitment by measuring peptide YY pEC50 at 30 uM after 30 mins by BRET assay (Rvb = 5.8 +/- 0.20 No_unit)
[8] = biological target: T2, Neuropeptide Y receptor type 2 (Homo sapiens, UniProt P49146); assay: ASSAY_NAME: ChEMBL_1668994 (CHEMBL4018882) DESCRIPTION: Positive allosteric modulation of human C-terminal eYFP-fused human NY2 receptor expressed in African green monkey COS7 cells co-expressing delta6Galphaqi4-myr assessed as potentiation of neuropeptide Y-mediated Ca2+ flux by measuring pancreatic polypeptide EC50 at 30 uM treated at 20 secs post baseline detection followed by addition of …
T2 sequence (P49146 whole entry): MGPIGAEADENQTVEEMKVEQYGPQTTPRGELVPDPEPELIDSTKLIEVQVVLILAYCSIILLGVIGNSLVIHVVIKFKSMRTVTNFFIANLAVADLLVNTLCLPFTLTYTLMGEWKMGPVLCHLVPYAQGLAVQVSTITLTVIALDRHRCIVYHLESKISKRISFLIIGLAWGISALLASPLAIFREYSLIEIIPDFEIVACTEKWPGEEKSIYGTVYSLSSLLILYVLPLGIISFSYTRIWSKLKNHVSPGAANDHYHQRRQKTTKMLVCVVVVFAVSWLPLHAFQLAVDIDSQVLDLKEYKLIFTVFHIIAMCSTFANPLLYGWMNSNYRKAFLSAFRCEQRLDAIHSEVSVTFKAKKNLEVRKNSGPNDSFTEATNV

[9] = biological target: T1, Neuropeptide Y receptor type 4; assay: Positive allosteric modulation of human C-terminal eYFP-tagged NY4 receptor expressed in HEK293 cells assessed as potentiation of peptide YY-induced arrestin 3 recruitment by measuring peptide YY EC50 at 30 uM after 30 mins by BRET assay (Rvb = 1600 nM)
[10] = biological target: T1, Neuropeptide Y receptor type 4; assay: as §1, with “pEC50” for “EC50”, “8.6 +/- 0.08 No_unit)” for “2.6 nM)”
How it was run: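 COS7 cells stably co-expressing Y4R-eYFP and Δ6Gαqi4-myr were seeded overnight. They were loaded with 2.4 μM Fluo2-AM in HBSS/20 mM HEPES/[…] for 60 min at 37 °C, then kept in assay buffer. Fluorescence was read at ex 485/em 525 nm. Compound was added after a 20 s baseline and peptide at 140 s. Response was taken as x-fold over basal, normalized to the DMSO control, and fitted to an operational model of allosterism. Duplicates, at least three independent runs.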

[11] = Positive allosteric modulation of human C-terminal eYFP-tagged NY4 receptor expressed in HEK293 cells assessed as potentiation of neuropeptide Y-induced arrestin 3 recruitment by measuring neuropeptide Y EC50 at 30 uM after 30 mins by BRET assay (Rvb = 1380 nM)
[12] = Positive allosteric modulation of human C-terminal eYFP-tagged NY4 receptor expressed in HEK293 cells assessed as potentiation of neuropeptide Y-induced arrestin 3 recruitment by measuring neuropeptide Y pEC50 at 30 uM after 30 mins by BRET assay (Rvb = 5.9 +/- 0.15 No_unit)
[13] = Positive allosteric modulation of human NY4 receptor expressed in African green monkey COS7 cells co-expressing delta6Galphaqi4-myr assessed as potentiation of pancreatic polypeptide induced-calcium flux by measuring pancreatic polypeptide pEC50 at 30 uM treated at 20 secs post baseline detection followed by addition of pancreatic polypeptide
[14] = Positive allosteric modulation of human NY4 receptor expressed in African green monkey COS7 cells co-expressing delta6Galphaqi4-myr assessed as potentiation of neuropeptide Y induced-calcium flux by measuring neuropeptide Y pEC50 at 30 uM treated at 20 secs post baseline detection followed by addition of neuropeptide Y after 140 secs by Fluo2
[15] = Positive allosteric modulation of human C-terminal eYFP-fused human NY1 receptor expressed in African green monkey COS7 cells co-expressing delta6Galphaqi4-myr assessed as potentiation of neuropeptide Y-mediated Ca2+ flux by measuring […] at 30 uM treated at 20 secs post baseline detection followed by addition of neuro
[16] = Positive allosteric modulation of human NY4 receptor expressed in African green monkey COS7 cells co-expressing delta6Galphaqi4-myr assessed as potentiation of neuropeptide Y induced-calcium flux by measuring neuropeptide Y EC50 at 30 uM treated at 20 secs post baseline detection followed by addition of neuropeptide Y after 140 secs by Fluo2-

T1 sequence (P50391 whole entry C240R): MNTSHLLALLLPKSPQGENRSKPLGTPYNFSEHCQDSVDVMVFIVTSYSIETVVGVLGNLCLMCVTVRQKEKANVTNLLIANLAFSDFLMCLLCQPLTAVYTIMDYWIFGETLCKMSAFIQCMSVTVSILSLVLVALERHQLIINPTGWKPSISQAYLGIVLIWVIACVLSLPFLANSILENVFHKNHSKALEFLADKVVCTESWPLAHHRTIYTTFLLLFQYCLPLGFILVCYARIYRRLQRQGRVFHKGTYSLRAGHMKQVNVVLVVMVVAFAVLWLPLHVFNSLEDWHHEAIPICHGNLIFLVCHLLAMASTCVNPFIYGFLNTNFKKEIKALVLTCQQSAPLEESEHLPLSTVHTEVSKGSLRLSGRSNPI

EC50 [1]: 0.03 nM
EC50 [2]: 0.5 nM
EC50 [3]: 4.5 nM
Ki [4]: 6.3 nM
Ki [5]: 6.3 nM
EC50 [6]: 4 nM
EC50 [7]: 794 nM
EC50 [8]: 0.0631 nM
EC50 [9]: 845 nM
EC50 [10]: 0.501 nM
EC50 [11]: 443 nM
EC50 [12]: 398 nM
EC50 [13]: 0.0398 nM
EC50 [14]: 0.398 nM
EC50 [15]: 0.0398 nM
EC50 [16]: 0.4 nM
Compound: CC(C)(C)c1ccc(OC2CCCCC2O)cc1 (stereo unspecified)
